In ChEMBL document CHEMBL4354843, “Structure-Based Design of a Potent and Selective Covalent Inhibitor for SRC Kinase That Targets a P-Loop Cysteine” (J Med Chem, 2020):

How the values were obtained:
[1] = target: Mitogen-activated protein kinase kinase kinase 6 (Homo sapiens) (UniProt O95382); test: Binding affinity to wild-type human partial length ASK2 (M278 to R972 residues) expressed in mammalian expression system assessed as residual binding level at 1 uM by Kinomescan method relative to control
How it was run: (§1)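 KinomeScan, an active site-directed competition binding panel of 468 kinases. The test compound was at 1 μM. The readout is remaining kinase binding as a percentage of the DMSO control. Scores above 35% were treated as weak binding and not listed.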

[2] = target: Cyclin-dependent kinase 2 (Homo sapiens) (UniProt P24941); test: Binding affinity to wild-type human full length CDK2 (M1 to L298 residues) expressed in bacterial expression system assessed as residual binding level at 1 uM by Kinomescan method relative to control
How it was run: (§2)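 Active-site-directed KinomeScan competition binding panel covering 468 kinases, compound tested at 1 μM. Each readout is the kinase signal remaining with compound, expressed as a percentage of the DMSO control. […]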

[3] = target: Cyclin-dependent kinase 8 (Homo sapiens) (UniProt P49336); test: Binding affinity to wild-type human partial length CDK8 (M1 to T360 residues) expressed in bacterial expression system assessed as residual binding level at 1 uM by Kinomescan method relative to control
[4] = target: Death-associated protein kinase 2 (Homo sapiens) (UniProt Q9UIK4); test: Binding affinity to wild-type human full length DAPK2 (M1 to S370 residues) expressed in bacterial expression system assessed as residual binding level at 1 uM by Kinomescan method relative to control; how it was run: as §2
Chain of Death-associated protein kinase 2 (Homo sapiens) (Q9UIK4 whole entry, looked up, the tested form may be a part): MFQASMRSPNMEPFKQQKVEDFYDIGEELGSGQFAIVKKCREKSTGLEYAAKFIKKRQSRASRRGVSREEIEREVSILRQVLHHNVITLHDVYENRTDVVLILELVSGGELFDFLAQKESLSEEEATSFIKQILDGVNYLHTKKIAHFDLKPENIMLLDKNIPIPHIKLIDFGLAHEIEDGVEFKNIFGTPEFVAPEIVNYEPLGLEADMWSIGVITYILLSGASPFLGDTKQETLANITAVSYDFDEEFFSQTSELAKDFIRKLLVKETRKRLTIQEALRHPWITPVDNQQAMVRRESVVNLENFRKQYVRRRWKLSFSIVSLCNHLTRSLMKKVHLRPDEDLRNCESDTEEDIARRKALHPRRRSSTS

[5] = target: Dual specificity tyrosine-phosphorylation-regulated kinase 2 (Homo sapiens) (UniProt Q92630); test: Binding affinity to wild-type human full length DYRK2 (M1 to S528 residues) expressed in mammalian expression system assessed as residual binding level at 1 uM by Kinomescan method relative to control; how it was run: as §2
Chain of Dual specificity tyrosine-phosphorylation-regulated kinase 2 (Homo sapiens) (Q92630 whole entry, the tested form may be a part): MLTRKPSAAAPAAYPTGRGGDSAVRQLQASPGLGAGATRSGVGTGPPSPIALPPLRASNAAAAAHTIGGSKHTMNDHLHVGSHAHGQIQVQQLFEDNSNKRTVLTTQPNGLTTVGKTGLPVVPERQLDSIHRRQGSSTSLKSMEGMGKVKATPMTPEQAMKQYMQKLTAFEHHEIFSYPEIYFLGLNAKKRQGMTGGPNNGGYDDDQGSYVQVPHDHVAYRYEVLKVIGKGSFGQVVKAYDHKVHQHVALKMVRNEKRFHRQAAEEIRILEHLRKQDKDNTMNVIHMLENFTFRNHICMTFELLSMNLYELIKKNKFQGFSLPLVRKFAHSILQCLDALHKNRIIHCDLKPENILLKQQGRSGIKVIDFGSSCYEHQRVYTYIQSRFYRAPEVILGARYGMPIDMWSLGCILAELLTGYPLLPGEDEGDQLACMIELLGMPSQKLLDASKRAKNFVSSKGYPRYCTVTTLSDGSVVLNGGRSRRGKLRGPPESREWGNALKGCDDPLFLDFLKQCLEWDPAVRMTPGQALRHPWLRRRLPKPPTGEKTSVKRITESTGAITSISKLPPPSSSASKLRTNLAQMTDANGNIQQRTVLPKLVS

[6] = target: Ephrin type-A receptor 6 (Homo sapiens) (UniProt Q9UF33); test: Binding affinity to wild-type human partial length EPHA6 (Y700 to E1046 residues) expressed in bacterial expression system assessed as residual binding level at 1 uM by Kinomescan method relative to control
Chain of Ephrin type-A receptor 6 (Homo sapiens) (Q9UF33 whole entry, the tested form may be a part): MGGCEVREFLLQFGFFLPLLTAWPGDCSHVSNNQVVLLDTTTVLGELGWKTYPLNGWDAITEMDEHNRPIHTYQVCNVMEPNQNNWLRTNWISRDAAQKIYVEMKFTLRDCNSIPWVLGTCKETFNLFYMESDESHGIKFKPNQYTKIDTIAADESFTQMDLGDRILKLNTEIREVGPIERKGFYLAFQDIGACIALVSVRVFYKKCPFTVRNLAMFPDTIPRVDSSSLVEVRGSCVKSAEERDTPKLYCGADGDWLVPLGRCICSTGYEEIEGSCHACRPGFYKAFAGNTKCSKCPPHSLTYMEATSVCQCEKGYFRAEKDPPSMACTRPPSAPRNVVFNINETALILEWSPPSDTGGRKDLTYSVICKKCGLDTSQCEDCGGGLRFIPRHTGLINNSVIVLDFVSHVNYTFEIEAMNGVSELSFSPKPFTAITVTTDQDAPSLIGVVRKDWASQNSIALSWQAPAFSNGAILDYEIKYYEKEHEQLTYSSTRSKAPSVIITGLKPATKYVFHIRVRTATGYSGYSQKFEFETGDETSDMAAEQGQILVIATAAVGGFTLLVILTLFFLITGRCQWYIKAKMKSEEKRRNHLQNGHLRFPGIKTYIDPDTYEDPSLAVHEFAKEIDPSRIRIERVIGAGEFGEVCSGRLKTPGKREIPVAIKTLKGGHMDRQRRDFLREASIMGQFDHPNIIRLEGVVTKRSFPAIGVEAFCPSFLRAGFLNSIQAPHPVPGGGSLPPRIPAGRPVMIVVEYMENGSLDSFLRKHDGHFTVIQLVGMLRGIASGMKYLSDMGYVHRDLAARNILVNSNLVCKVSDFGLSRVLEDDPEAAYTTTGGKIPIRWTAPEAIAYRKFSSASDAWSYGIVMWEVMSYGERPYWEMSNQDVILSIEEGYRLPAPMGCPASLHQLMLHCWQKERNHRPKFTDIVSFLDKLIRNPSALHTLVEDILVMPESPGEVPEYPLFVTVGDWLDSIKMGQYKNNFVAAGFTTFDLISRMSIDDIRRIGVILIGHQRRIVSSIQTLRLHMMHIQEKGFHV

[7] = tested on: Receptor-type tyrosine-protein kinase FLT3 (Homo sapiens), P36888 [UNDEFINED MUTATION]; test: Binding affinity to human partial length FLT3 ITD mutant expressed in bacterial expression system assessed as residual binding level at 1 uM by Kinomescan method relative to control
Chain of Receptor-type tyrosine-protein kinase FLT3 (Homo sapiens), P36888 [UNDEFINED MUTATION] (P36888 whole entry, looked up, change not shown): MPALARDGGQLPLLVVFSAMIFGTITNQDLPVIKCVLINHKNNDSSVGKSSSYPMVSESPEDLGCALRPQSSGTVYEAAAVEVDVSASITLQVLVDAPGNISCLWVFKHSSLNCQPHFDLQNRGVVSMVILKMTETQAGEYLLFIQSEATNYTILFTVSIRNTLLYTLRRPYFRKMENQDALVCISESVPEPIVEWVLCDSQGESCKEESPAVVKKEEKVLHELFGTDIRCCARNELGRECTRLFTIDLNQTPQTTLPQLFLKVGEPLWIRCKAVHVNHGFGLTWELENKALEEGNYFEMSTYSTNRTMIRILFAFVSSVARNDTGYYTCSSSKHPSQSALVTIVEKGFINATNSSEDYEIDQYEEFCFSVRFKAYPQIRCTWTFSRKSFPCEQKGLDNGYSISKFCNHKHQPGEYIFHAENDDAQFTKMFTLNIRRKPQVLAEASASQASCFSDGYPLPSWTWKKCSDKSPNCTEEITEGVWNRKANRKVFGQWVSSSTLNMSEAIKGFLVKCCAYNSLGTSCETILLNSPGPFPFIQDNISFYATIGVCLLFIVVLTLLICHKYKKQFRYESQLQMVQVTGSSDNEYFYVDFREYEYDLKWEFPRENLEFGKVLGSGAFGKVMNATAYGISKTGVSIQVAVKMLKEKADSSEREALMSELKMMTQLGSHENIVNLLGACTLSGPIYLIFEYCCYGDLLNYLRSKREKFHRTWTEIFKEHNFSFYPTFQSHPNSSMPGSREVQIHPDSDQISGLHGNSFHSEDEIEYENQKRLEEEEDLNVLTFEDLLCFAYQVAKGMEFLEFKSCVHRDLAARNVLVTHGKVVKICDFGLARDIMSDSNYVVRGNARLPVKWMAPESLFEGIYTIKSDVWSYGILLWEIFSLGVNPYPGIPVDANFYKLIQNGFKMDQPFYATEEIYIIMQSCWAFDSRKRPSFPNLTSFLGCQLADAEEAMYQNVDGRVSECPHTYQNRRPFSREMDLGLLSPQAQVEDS
How it was run: (§3)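 KinomeScan active site-directed competition binding panel (468 kinases), compound tested at 1 μM. Result expressed as remaining kinase signal versus DMSO control (percent of control).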

[8] = target: Serine/threonine-protein kinase ICK (Homo sapiens) (UniProt Q9UPZ9); test: Binding affinity to wild-type human partial length ICK (M1 to P314 residues) expressed in mammalian expression system assessed as residual binding level at 1 uM by Kinomescan method relative to control
How it was run: (§4)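 Active-site-directed competition binding panel of 468 kinases (KinomeScan), compound at 1 μM. The read-out is kinase remaining bound, given as a percentage of the DMSO control. […]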

[9] = target: Insulin-like growth factor 1 receptor (Homo sapiens) (UniProt P08069); test: Binding affinity to wild-type human partial length IGF1R (L972 to D1294 residues) expressed in bacterial expression system assessed as residual binding level at 1 uM by Kinomescan method relative to control
[10] = tested on: Mast/stem cell growth factor receptor Kit (Homo sapiens), P10721 [V559D,T670I]; test: Binding affinity to human partial length KIT V559D/T670I double mutant (Y545 to D952 residues) expressed in bacterial expression system assessed as residual binding level at 1 uM by Kinomescan method relative to control; how it was run: as §3
[11] = target: Mitogen-activated protein kinase kinase kinase kinase 3 (Homo sapiens) (UniProt Q8IVH8); test: Binding affinity to wild-type human partial length MAP4K3 (M1 to D301 residues) expressed in bacterial expression system assessed as residual binding level at 1 uM by Kinomescan method relative to control
[12] = target: Dual specificity mitogen-activated protein kinase kinase 2 (Homo sapiens) (UniProt P36507); test: Binding affinity to wild-type human full length MEK2 (M1 to V400 residues) expressed in mammalian expression system assessed as residual binding level at 1 uM by Kinomescan method relative to control; how it was run: as §1
Chain of Dual specificity mitogen-activated protein kinase kinase 2 (Homo sapiens) (P36507 whole entry, the tested form may be a part): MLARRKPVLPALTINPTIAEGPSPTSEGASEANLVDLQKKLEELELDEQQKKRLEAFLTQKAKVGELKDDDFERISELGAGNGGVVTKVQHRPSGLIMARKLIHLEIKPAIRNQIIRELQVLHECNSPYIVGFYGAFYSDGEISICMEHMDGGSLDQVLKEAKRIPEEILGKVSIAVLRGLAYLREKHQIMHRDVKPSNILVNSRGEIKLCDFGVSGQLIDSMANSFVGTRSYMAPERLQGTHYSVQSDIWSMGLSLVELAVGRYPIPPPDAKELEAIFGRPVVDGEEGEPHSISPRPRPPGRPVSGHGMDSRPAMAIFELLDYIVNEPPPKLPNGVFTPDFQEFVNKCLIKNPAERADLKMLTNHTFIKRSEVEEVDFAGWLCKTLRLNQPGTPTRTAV

[13] = target: Misshapen-like kinase 1 (Homo sapiens) (UniProt Q8N4C8); test: Binding affinity to wild-type human partial length MINK (M1 to K312 residues) expressed in mammalian expression system assessed as residual binding level at 1 uM by Kinomescan method relative to control; how it was run: as §4
[14] = target: Serine/threonine-protein kinase OSR1 (Homo sapiens) (UniProt O95747); test: Binding affinity to wild-type human full length OSR1 (M1 to S527 residues) expressed in mammalian expression system assessed as residual binding level at 1 uM by Kinomescan method relative to control
Chain of Serine/threonine-protein kinase OSR1 (Homo sapiens) (O95747 2-527 limits assumed): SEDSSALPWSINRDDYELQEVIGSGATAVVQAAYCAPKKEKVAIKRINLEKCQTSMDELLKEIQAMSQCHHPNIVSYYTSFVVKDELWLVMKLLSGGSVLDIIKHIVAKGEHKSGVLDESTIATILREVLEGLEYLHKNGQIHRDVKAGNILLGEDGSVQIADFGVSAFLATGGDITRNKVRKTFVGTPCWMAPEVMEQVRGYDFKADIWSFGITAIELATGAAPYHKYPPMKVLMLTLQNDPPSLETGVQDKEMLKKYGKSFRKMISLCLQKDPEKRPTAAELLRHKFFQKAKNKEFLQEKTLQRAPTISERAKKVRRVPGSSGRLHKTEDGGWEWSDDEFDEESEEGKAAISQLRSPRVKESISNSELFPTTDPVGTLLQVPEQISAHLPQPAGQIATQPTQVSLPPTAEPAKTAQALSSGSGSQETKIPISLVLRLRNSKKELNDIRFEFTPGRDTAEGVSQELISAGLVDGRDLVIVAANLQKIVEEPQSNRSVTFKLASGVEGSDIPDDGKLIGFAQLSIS
How it was run: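 Active-site-directed competition binding panel (KinomeScan) covering 468 kinases. Test agent was screened at 1 μM. The read-out is the remaining kinase signal expressed relative to a DMSO control. Scores above 35%, taken as weak binding, were not reported.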

[15] = target: Calcium-dependent protein kinase 1 (Plasmodium falciparum) (UniProt P62344); test: Binding affinity to wild-type Plasmodium falciparum full length CDPK1 (M1 to S524 residues) expressed in mammalian expression system assessed as residual binding level at 1 uM by Kinomescan method relative to control; how it was run: as §1
[16] = target: Protein kinase C iota type (Homo sapiens) (UniProt P41743); test: Binding affinity to wild-type human partial length PRKCI (H215 to V587 residues) expressed in mammalian expression system assessed as residual binding level at 1 uM by Kinomescan method relative to control; how it was run: as §4
[17] = target: Serine/threonine-protein kinase D2 (Homo sapiens) (UniProt Q9BZL6); test: Binding affinity to wild-type human partial length PRKD2 (A519 to E838 residues) expressed in bacterial expression system assessed as residual binding level at 1 uM by Kinomescan method relative to control; how it was run: as §4
[18] = target: RAF proto-oncogene serine/threonine-protein kinase (Homo sapiens) (UniProt P04049); test: Binding affinity to wild-type human partial length RAF1 (I330 to T640 residues) expressed in bacterial expression system assessed as residual binding level at 1 uM by Kinomescan method relative to control
[19] = tested on: Proto-oncogene tyrosine-protein kinase receptor Ret (Homo sapiens), P07949 [V804M]; test: Binding affinity to human partial length RET V804M mutant (E713 to D1014 residues) expressed in bacterial expression system assessed as residual binding level at 1 uM by Kinomescan method relative to control; how it was run: as §3
Chain of Proto-oncogene tyrosine-protein kinase receptor Ret (Homo sapiens), P07949 [V804M] (P07949 whole entry V804M, the tested form may be a part): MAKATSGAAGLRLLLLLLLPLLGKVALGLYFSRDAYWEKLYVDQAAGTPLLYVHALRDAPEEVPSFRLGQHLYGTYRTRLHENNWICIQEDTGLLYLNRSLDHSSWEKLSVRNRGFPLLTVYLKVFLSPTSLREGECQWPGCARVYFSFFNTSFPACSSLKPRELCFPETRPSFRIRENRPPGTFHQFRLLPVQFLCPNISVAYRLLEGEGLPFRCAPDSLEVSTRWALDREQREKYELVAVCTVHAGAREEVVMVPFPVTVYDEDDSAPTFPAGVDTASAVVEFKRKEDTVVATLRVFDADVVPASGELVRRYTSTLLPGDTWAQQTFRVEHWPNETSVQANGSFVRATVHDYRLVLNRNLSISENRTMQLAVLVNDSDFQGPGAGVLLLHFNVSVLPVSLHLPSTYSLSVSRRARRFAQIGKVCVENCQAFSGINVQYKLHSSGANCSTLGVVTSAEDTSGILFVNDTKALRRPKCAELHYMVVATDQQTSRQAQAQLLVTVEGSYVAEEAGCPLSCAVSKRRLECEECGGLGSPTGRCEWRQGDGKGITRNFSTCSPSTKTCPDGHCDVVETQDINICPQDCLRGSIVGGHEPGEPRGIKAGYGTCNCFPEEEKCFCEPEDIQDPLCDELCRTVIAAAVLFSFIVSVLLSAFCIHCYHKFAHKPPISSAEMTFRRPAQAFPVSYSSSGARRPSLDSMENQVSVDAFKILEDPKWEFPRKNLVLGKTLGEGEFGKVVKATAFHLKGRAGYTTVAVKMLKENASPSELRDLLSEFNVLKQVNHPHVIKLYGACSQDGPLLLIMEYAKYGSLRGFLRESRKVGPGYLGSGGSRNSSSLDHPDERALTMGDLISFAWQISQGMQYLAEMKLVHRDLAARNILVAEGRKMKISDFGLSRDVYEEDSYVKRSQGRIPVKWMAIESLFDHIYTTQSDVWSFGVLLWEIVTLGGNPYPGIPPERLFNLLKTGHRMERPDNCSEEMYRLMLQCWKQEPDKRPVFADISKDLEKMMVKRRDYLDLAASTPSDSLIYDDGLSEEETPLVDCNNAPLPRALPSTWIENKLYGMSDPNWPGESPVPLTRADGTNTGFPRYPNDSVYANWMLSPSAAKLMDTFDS

[20] = target: Ribosomal protein S6 kinase alpha-1 (Homo sapiens) (UniProt Q15418); test: Binding affinity to wild-type human partial length C- terminal RSK1 kinase domain 2 (P360 to L681 residues) expressed in bacterial expression system assessed as residual binding level at 1 uM by Kinomescan method relative to control
[21] = target: Serine/threonine-protein kinase 33 (Homo sapiens) (UniProt Q9BYT3); test: Binding affinity to wild-type human full length STK33 (M1 to L514 residues) expressed in bacterial expression system assessed as residual binding level at 1 uM by Kinomescan method relative to control

Q: Which results are given for `C=CC(=O)Nc1ccccc1Nc1nc(Nc2ccc(N3CCN(C)CC3)cc2)ncc1C(=O)Nc1c(C)cccc1Cl`?
A: Activity [1]: 64%; Activity [2]: 100%; Activity [3]: 100%; Activity [4]: 100%; Activity [5]: 89%; Activity [6]: 100%; Activity [7]: 100%; Activity [8]: 96%; Activity [9]: 100%; Activity [10]: 100%; Activity [11]: 100%; Activity [12]: 93%; Activity [13]: 81%; Activity [14]: 100%; Activity [15]: 72%; Activity [16]: 94%; Activity [17]: 99%; Activity [18]: 100%; Activity [19]: 100%; Activity [20]: 100%; Activity [21]: 100%
